HSP90 inh – blocks HSP90-mediated luciferase refolding in reticulocyte lysate; 290,000 tested, 0.91% active; AID 1789; Rabbit reticulocyte lysate, luciferase refolding luminescence, 3 h; inhibition, % at 5.6 µM;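 active = inhibition above the screen-wide mean plus 3 SD, computed separately per campaign, cut at about 16% in these data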;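 also: 0% = DMSO wells and 100% = 60 µM geldanamycin wells; inhibitors lower the luminescence because luciferase stays unfolded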
HCV NS3 hel inh – HCV NS3 helicase inhibition; NS3 helicase DNA unwinding, Cy5 molecular beacon fluorescence; inhibition, % at 10.9 µM; 290,000 tested, 0.56% active;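 active = inhibition above the mean of all tested compounds plus 3 SD, set per campaign, cut at about 35% in these data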;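 also: 0% = DMSO wells and 100% = thioflavine S control wells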
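System: NS3 helicase fragment of HCV / Schedule: 1 h at 25 °C / Control set: DMSO alone as 0% and 110 µM thioflavine S as 100% / Reagent: Cy5/quencher beacon DNA duplex and ATP to start / Technique: Cy5 fluorescence / Replication: singlicate / Evaluation: % inhibition of end-to-start signal ratio versus controls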
Hep lipid drop – modulators of hepatic lipid droplet formation; inhibition, % at 6.5 µM; AML12 mouse hepatocytes, oleate lipid droplets, BODIPY imaging; 240,000 tested, 0.4% active; AID 1656;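 active = lipid droplet intensity inhibited by at least 50%, with more than 500 cells counted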
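Assay system: AML12 mouse liver cells | Compound: 6.5 µM single-point dosing | Schedule: Overnight exposure | Technique: Fluorescence imaging, 20x objective, two fields per well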
HSF1 inhib – HSF1 inhibition | activity change, negative = inhibition, % at 7.5 µM (by protocol) | NIH3T3-HGL HSE-luciferase, MG132-induced, luminescence 8 h; hits give low values | 300,000 tested, 0.77% active;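 active = more than half of replicate wells show activity change below -50%, luminescence cut by over half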;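 also: luciferase reports HSF-1 transcriptional activity via heat shock element; 0% = median of DMSO wells and -100% = zero luminescence signal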
HSF1 activator – increases HSF-1 driven luciferase reporter signal. AID 504408. activation, % at 9 µM. 300,000 tested, 1.7% active. NIH3T3-HGL HSF-1 luciferase reporter, MG132, 8 h; 100% = twice DMSO control signal;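 active = mean replicate activation of at least 50% with a set share of replicates each reaching 50%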;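 also: 0% = median of the neutral control wells and 100% = twice that signal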
Active calls of the source: *. In the library only some 3.8% were active in any assay of this set; here they are far more common.

Results for N#Cc1nc(-c2ccco2)oc1N1CCN(Cc2ccccc2)CC1 ?
HSP90 inh: -1; HCV NS3 hel inh: 0; HSF1 inhib: -80*; HSF1 activator: -85

What do the screens show for `CCNC(=O)O/N=C(\C)c1sc(-c2ccc(Cl)cc2)nc1C`?
HSP90 inh: 1; HCV NS3 hel inh: 3; HSF1 inhib: 34; HSF1 activator: 60*

Results for CCOC(=O)CSc1nc2c(sc(=S)n2Cc2ccco2)c(=O)n1-c1ccc(F)cc1 ?
HSP90 inh: 1; HCV NS3 hel inh: 7; HSF1 inhib: 41; HSF1 activator: 80*

How did N#Cc1ccccc1OCc1nnc(-c2ccccc2Br)o1 do in these assays?
HSP90 inh: 2; HCV NS3 hel inh: 10; Hep lipid drop: -1; HSF1 inhib: 47; HSF1 activator: 83*

What do the screens show for `CCn1ncc(/C=C/C(=O)c2ccccc2)c1C`?
HSP90 inh: -1; HCV NS3 hel inh: -1; Hep lipid drop: 0; HSF1 inhib: 26; HSF1 activator: 53*

Results for COc1ccccc1OCCSc1nc(C)c(Cc2ccccc2)c(=O)[nH]1 ?
HSP90 inh: -1; HCV NS3 hel inh: 2; Hep lipid drop: 1; HSF1 inhib: 1; HSF1 activator: 3

What do the screens show for `Cc1[nH]c2ccccc2c1C(c1ccccn1)N1CCCC1` (stereo not drawn)?
HSP90 inh: 4; HCV NS3 hel inh: -10; Hep lipid drop: 5; HSF1 inhib: -6; HSF1 activator: 8

What do the screens show for `O=c1c2ccccc2nnn1COc1ccc(F)cc1Cl`?
HSP90 inh: 4; HCV NS3 hel inh: -18; Hep lipid drop: 12; HSF1 inhib: 62; HSF1 activator: 84*

How did COc1ccccc1CN1CC(C(=O)N(C)Cc2ccc(C)o2)CCC1=O (stereo not drawn) do in these assays?
HSP90 inh: -5; HCV NS3 hel inh: 8; Hep lipid drop: -3; HSF1 inhib: -9; HSF1 activator: -6

What do the screens show for `Cc1nnc(SCC(=O)Nc2nsc(-c3ccc(C(C)(C)C)cc3)n2)s1`?
HSP90 inh: -1; HCV NS3 hel inh: 3; HSF1 inhib: 22; HSF1 activator: 51*

How did Cc1ccc(NC(=O)CSCC(=O)N(C)CC(=O)Nc2cccc(F)c2)cc1 do in these assays?
HSF1 inhib: 3; HSF1 activator: 7

What do the screens show for `CC(=O)Nc1ccc(NC2=CC(=O)c3ccccc3C2=O)cc1`?
HSP90 inh: 10; HCV NS3 hel inh: 11; Hep lipid drop: 8; HSF1 inhib: 32; HSF1 activator: 77*

Results for COc1cc(NC(=O)C2=C(N3CCOCC3)/C(=C\c3ccc(Cl)cc3Cl)CC2)cc(OC)c1OC ?
HSP90 inh: 11; HCV NS3 hel inh: 19; Hep lipid drop: 6; HSF1 inhib: 12; HSF1 activator: 9

Results for CCCOC1CCCN(C(=O)CCc2nnc(Cc3cccc(C)c3)o2)C1 (stereo not drawn) ?
HSP90 inh: -2; HCV NS3 hel inh: -11; Hep lipid drop: 0; HSF1 inhib: 30; HSF1 activator: 63*

How did Cc1ccc(C(=O)/C=C/Nc2cccc([N+](=O)[O-])c2)o1 do in these assays?
HSP90 inh: 1; HCV NS3 hel inh: -2; Hep lipid drop: -7; HSF1 inhib: 22; HSF1 activator: 59*

Results for CCOC(=O)C(=Cc1ccc(OCc2ccc([N+](=O)[O-])cc2)c(OC)c1)C(=O)OCC ?
HSP90 inh: 1; HCV NS3 hel inh: -6; Hep lipid drop: -9; HSF1 inhib: 40; HSF1 activator: 77*

Results for CC1=Nc2ccc(C)c3nc(C)cc(c23)N1c1ccc(C)cc1 ?
HSP90 inh: -1; HCV NS3 hel inh: 9; HSF1 inhib: -53*; HSF1 activator: -64

Results for COC(=O)c1ccccc1NC(=O)CSc1nc(Nc2ccccc2)nc(N2CCOCC2)n1 ?
HSP90 inh: 8; HCV NS3 hel inh: 10; Hep lipid drop: -18; HSF1 inhib: 41; HSF1 activator: 77*

What do the screens show for `CC(=O)OCC(=O)Nc1ccc([N+](=O)[O-])cc1Cl`?
HSP90 inh: -2; HCV NS3 hel inh: 4; Hep lipid drop: 22; HSF1 inhib: -8; HSF1 activator: -1

Results for CC(C)(C)n1[nH]c2c3c(ccc2c1=O)C(=O)c1ccccc1C3=O ?
HSP90 inh: 17*; HCV NS3 hel inh: -3; Hep lipid drop: 17; HSF1 inhib: -2; HSF1 activator: -2

Results for CCC(NC(=O)/C(=C\c1ccc2c(c1)OCO2)NC(C)=O)C(=O)O (stereo not drawn) ?
HSP90 inh: 0; HCV NS3 hel inh: -19; Hep lipid drop: -4; HSF1 inhib: 27; HSF1 activator: 59*

What do the screens show for `Cc1occc1C(=O)O/N=C(\N)c1ccccc1`?
HSP90 inh: 3; HCV NS3 hel inh: -8; Hep lipid drop: 0; HSF1 inhib: 21; HSF1 activator: 33

What do the screens show for `COc1ccc(CNC(=O)C2CCCN2C)cc1OC` (stereo not drawn)?
HSP90 inh: 3; HCV NS3 hel inh: -5; Hep lipid drop: 0; HSF1 inhib: 6; HSF1 activator: 5

How did CCCCSC1=C(C#N)C(c2ccccc2C)CC(=O)N1 (stereo not drawn) do in these assays?
HSP90 inh: -5; HCV NS3 hel inh: -5; HSF1 inhib: -59*; HSF1 activator: -67

What do the screens show for `CCCCCC[n+]1c(-c2ccccc2)csc1Nc1ccccc1`?
HSP90 inh: 0; HCV NS3 hel inh: 1; Hep lipid drop: -27; HSF1 inhib: 22; HSF1 activator: 63*

Results for O=C(Cn1[nH]c(=O)c2ccccc2c1=O)NC1CCCCCC1 ?
HSP90 inh: 7; HCV NS3 hel inh: 5; Hep lipid drop: -3; HSF1 inhib: 9; HSF1 activator: 7

How did COc1cc(OC)cc(C(=O)Nc2cccnc2)c1 do in these assays?
HSP90 inh: 7; HCV NS3 hel inh: 3; Hep lipid drop: 5; HSF1 inhib: 6; HSF1 activator: 24

What do the screens show for `COc1cccc(CN(C)C(=O)CNC(=O)c2ccc(-c3ccccc3)cc2)c1OC`?
HSP90 inh: 0; HCV NS3 hel inh: -14; Hep lipid drop: -2; HSF1 inhib: -9; HSF1 activator: 22

What do the screens show for `O=C(Nc1ccc(F)cc1F)c1ccccc1NC(=O)C1CC=CCC1C(=O)O` (stereo not drawn)?
HSP90 inh: 0; HCV NS3 hel inh: 4; Hep lipid drop: 10; HSF1 inhib: 0; HSF1 activator: -6

Results for O=C(N/N=C/c1ccc([N+](=O)[O-])s1)c1ccncc1 ?
HSP90 inh: 0; HCV NS3 hel inh: 2; Hep lipid drop: 8; HSF1 inhib: 50; HSF1 activator: 61*

Results for COc1ccc([C@@]23Oc4cc(OC)cc(OC)c4[C@]2(O)[C@H](O)[C@H](C(=O)N(C)C)[C@H]3c2ccccc2)cc1 ?
HSF1 inhib: 88*; HSF1 activator: 88*

Results for CCOC(=O)c1cc(CC)sc1/N=C/C1=C(O)CCCC1=O ?
HSP90 inh: -12; HCV NS3 hel inh: -7; Hep lipid drop: 20; HSF1 inhib: -54*; HSF1 activator: -67
